ChEMBL document CHEMBL2375340, “Cytotoxic bisbenzylisoquinoline alkaloids from Stephania epigaea” (J Nat Prod, 2013)

Assays:
Assay type in all cases: functional, cell-based
A549 = test: Cytotoxicity against human A549 cells after 48 hrs by MTS assay; conditions: A549, 48 h
Outline: (§1)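 Cells kept in RPMI 1640 with 10% FBS and 100 U/mL penicillin/streptomycin, 37 °C, 5% CO2. Seeded at 5 × 10^3/well with test samples at various concentrations for 48 h. MTS (5 mg/mL in PBS) added, 4 h more. Medium partly replaced by 20% SDS overnight to dissolve formazan. Absorbance read at 570 nm. IC50 calculated by Reed and Muench method. Cisplatin served as positive control.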

SW480 = test: Cytotoxicity against human SW480 cells after 48 hrs by MTS assay; conditions: SW480, 48 h; outline: as §1
SMMC-7721 = test: Cytotoxicity against human SMMC7721 cells after 48 hrs by MTS assay; conditions: SMMC-7721, 48 h; outline: as §1
MCF7 = test: Cytotoxicity against human MCF7 cells after 48 hrs by MTS assay; conditions: MCF7, 48 h; outline: as §1
[1] = Cytotoxicity against human ECA109 cells after 48 hrs by MTT assay; conditions: ECa-109, 48 h
Outline: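 Cells grown in RPMI 1640 with 10% FBS and 100 U/mL penicillin/streptomycin, humidified 5% CO2, 37 °C. Plated 5 × 10^3/well, exposed to test samples at various concentrations for 48 h. MTT then added in place of MTS, 4 h further. Formazan dissolved overnight in 20% SDS, A570 measured. IC50 by Reed and Muench method. Tanespimycin (17AAG) was the positive control.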

HL-60 = test: Cytotoxicity against human HL60 cells after 48 hrs by MTS assay; conditions: HL-60, 48 h; outline: as §1

Structure (SMILES)	IC50 (A549)	IC50 (SW480)	IC50 (SMMC-7721)	IC50 (MCF7)	IC50 [1]	IC50 (HL-60)
COc1ccc2cc1Oc1ccc(cc1)C[C@H]1c3c(cc4c(c3Oc3cc5c(cc3OC)CCN=C5C2)OCO4)CC[N@@+]1(C)[O-]	> 10 µM	> 10 µM	> 10 µM	> 10 µM	10 µM	> 10 µM
COc1ccc2cc1Oc1ccc(cc1)C[C@H]1c3c(cc4c(c3Oc3cc5c(cc3OC)CCN[C@@H]5C2)OCO4)CCN1C	3.7 µM	3.7 µM	4.8 µM	2.3 µM	3.2 µM	2.8 µM
COc1ccc2cc1Oc1ccc(cc1)C[C@H]1c3c(cc4c(c3Oc3cc5c(cc3OC)CCN(C)[C@@H]5C2)OCO4)CCN1C [CEPHARANTHINE]	5 µM	4.7 µM	9.9 µM	2.9 µM	> 10 µM	9.2 µM
COc1ccc2cc1Oc1ccc(cc1)C[C@H]1c3cc(c(OC)cc3CCN1C)Oc1c(O)c(OC)cc3c1[C@H](C2)N(C)CC3 [FANGCHINOLINE]	> 10 µM	> 10 µM	> 10 µM	5 µM	> 10 µM	> 10 µM
COc1ccc2cc1Oc1ccc(cc1)C[C@H]1c3c(cc(OC)c(O)c3Oc3cc4c(cc3OC)CCN(C)[C@@H]4C2)CCN1C [HOMOAROMOLINE]	> 10 µM	> 10 µM	> 10 µM	9.5 µM	> 10 µM	> 10 µM
C=CCNC1=C2C[C@@H](C)C[C@H](OC)[C@H](O)[C@@H](C)/C=C(\C)[C@H](OC(N)=O)[C@@H](OC)/C=C\C=C(/C)C(=O)NC(=CC1=O)C2=O [TANESPIMYCIN]					1.1 µM	
